{"source": "paper PMC9187044", "about": "(Environmental Toxicology and Chemistry, 2021)", "key": {"[1]": {"conditions": "human liver microsomes; ref Seguin et al., 2019; cited from earlier work"}, "[2]": {"assay": "Rainbow trout liver S9 substrate depletion assay", "assay_type": "in vitro ADME, rainbow trout (Oncorhynchus mykiss)", "conditions": "for Depletion / biotransformation in RT-S9 assay (in words): active RT-S9, tested individually, up to 2 h"}, "[3]": {"assay": "In vitro half-life with human liver microsomes", "assay_type": "in vitro ADME"}, "[4]": {"assay": "Baseline equilibrium BCF predicted from DMLW and phospholipid content", "set-up": "species or system fish", "conditions": "fML of 1%"}, "[5]": {"conditions": "ref Chen et al., 2016, cited from earlier work; for CLint,in vivo: RT-S9"}, "[6]": {"assay": "RT-S9 substrate depletion assay, cationic surfactants tested as mixtures of six", "assay_type": "in vitro ADME, rainbow trout (Oncorhynchus mykiss)", "conditions": "for Clearance rate in mixture compared with single-compound assay (in words): Mixture 1; for CLint,in vivo lower in mixture than tested individually: Mixture 2"}, "[7]": {"conditions": "14C-labeled, 1.1 × 10^6 cells/ml, by 2.5 h; ref Bernhard et al., 2006; cited from earlier work"}, "[8]": {"assay": "N-demethylation metabolite formation in RT-S9 assay", "assay_type": "in vitro ADME, rainbow trout (Oncorhynchus mykiss)", "conditions": "for 1° alkylamine product present at last time point as % of removed parent: 120 min; for Time of peak concentration of 2° alkylamine metabolite: 2-h RT-S9 assay", "summary_of_the_method": "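Trout liver S9 (2 mg/ml protein) with 2 mM NADPH, 2 mM UDPGA, 0.1 mM PAPS, 5 mM GSH and alamethicin, pH 7.8, 11 °C; substrate starts at about 1.0 µM. Sampled at 0, 20, 40, 60, 90 and 120 min and quenched in ice-cold acetonitrile. N-demethylated products scanned by LC–MS/MS and quantified against external standards. Metabolite mass divided by parent mass removed at the same time point.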"}, "[9]": {"assay": "Cofactor-limited depletion of T12 in RT-S9 assay", "assay_type": "in vitro ADME, rainbow trout (Oncorhynchus mykiss)", "summary_of_the_method": "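Pooled liver S9 from five trout, 2 mg/ml protein, in 100 mM PPBS pH 7.8 with 10 μg/ml alamethicin, at 11 °C; substrate starts at about 1.0 µM. Duplicate six-sample time series over 60 min, either with no added cofactors, NADPH (2 mM) alone, NADPH plus UDPGA (2 mM), GSH (5 mM) or PAPS (0.1 mM), or all cofactors. Parent and N-demethyl product measured by LC–MS/MS.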"}}, "note": "“Also recorded” adds a separate entry of the source. Where two headings read alike, the source gives them in different places."}
{"smiles": "CCCCCCCCCC[N+](C)(C)Cc1ccccc1.[Cl-]", "note": "[BAC10]", "values": [{"measurement": "In vitro half-life", "setting": "[1]", "value": 1, "unit": "min"}]}
{"smiles": "CCCCCCCCCCCC[N+](C)(C)Cc1ccccc1", "note": "[BAC12, Benzyldimethyldodecylammonium chloride]", "values": [{"measurement": "In vitro half-life", "setting": "[1]", "value": 3, "unit": "min"}, {"measurement": "CLint,in vitro", "setting": "[2]; RT-S9, present study, tested individually", "value": 0.14, "unit": "ml h^–1 mg protein^–1"}, {"measurement": "Depletion / biotransformation in RT-S9 assay (in words)", "setting": "[2]", "value": "significant depletion"}, {"measurement": "HLM CLint,in vitro faster than RT-S9 CLint,in vitro", "setting": "[3]; HLM vs present study RT-S9", "value": "approximately 100 times"}, {"measurement": "CLint,in vitro corresponding to HLM half-life", "setting": "[3]; from half-life of ref Seguin et al., 2019", "value": 13.86, "unit": "ml h^–1 mg protein^–1"}]}
{"smiles": "CCCCCCCCCCCCCC[N+](C)(C)Cc1ccccc1.[Cl-]", "note": "[BAC14, Benzyldimethyltetradecylammonium chloride]", "values": [{"measurement": "Depletion / biotransformation in RT-S9 assay (in words)", "setting": "[2]", "value": "No significant depletion"}]}
{"smiles": "CCCCCCCCCCCCCCCC[N+](C)(C)Cc1ccccc1", "note": "[BAC16]", "values": [{"measurement": "In vitro half-life", "setting": "[1]", "value": 15, "unit": "min"}]}
{"smiles": "CCCCCCCCCC[N+](C)(C)CCCCCCCCCC", "note": "[DDAC, didecyldimethylammonium chloride]", "values": [{"measurement": "Factor by which BCFbaseline estimate exceeds empirical BCF or BAF", "setting": "[4]", "value": 420}]}
{"smiles": "CCCCCCCCN", "note": "[P8]", "values": [{"measurement": "Depletion / biotransformation in RT-S9 (in words)", "setting": "[5]", "value": "no significant depletion"}]}
{"smiles": "CCCCCCCCCN", "note": "[P9, Nonylamine]", "values": [{"measurement": "Clearance rate in mixture compared with single-compound assay (in words)", "setting": "[6]", "value": "not significantly different"}]}
{"smiles": "CCCCCCCCCCCCN", "note": "[P12, Dodecylamine]", "values": [{"measurement": "Depletion / biotransformation in RT-S9 assay (in words)", "setting": "[2]", "value": "No significant depletion"}, {"measurement": "CLint,in vivo", "setting": "[5]", "value": 37, "unit": "ml h^–1 g liver^–1"}]}
{"smiles": "CCCCCCCCCCCC(=O)OCCN", "note": "[P12‐Ac, 2-aminoethyl laurate]", "values": [{"measurement": "Clearance rate relative to alkylamine analog P12", "setting": "[2]; RT-S9 assay", "value": 10, "unit": "times higher"}]}
{"smiles": "CCCCCCCCCCCCCN", "note": "[P13, Tridecylamine]", "values": [{"measurement": "Factor by which BCFbaseline estimate exceeds empirical BCF or BAF", "setting": "[4]", "value": 10}, {"measurement": "Predicted BCFbaseline", "setting": "[4]", "value": "14,000 L kg^–1"}]}
{"smiles": "CCCCCCCCCCCCCCN", "note": "[P14, Tetradecylamine]", "values": [{"measurement": "Depletion / biotransformation in RT-S9 assay (in words)", "setting": "[2]", "value": "No significant depletion"}]}
{"smiles": "CCCCCCCCCCCCCCCCN", "note": "[P16, Hexadecylamine]", "values": [{"measurement": "Concentration remaining, % of starting value", "setting": "[7]", "value": "56.0 ± 1.3", "unit": "%"}, {"measurement": "Factor by which BCFbaseline estimate exceeds empirical BCF or BAF", "setting": "[4]", "value": 70}, {"measurement": "Depletion / biotransformation in RT-S9 assay (in words)", "setting": "[2]", "value": "No significant depletion; also recorded: no detectable biotransformation"}]}
{"smiles": "CCCCCCCC[N+](C)(C)C.[Cl-]", "note": "[Q8]", "values": [{"measurement": "Depletion / biotransformation in RT-S9 (in words)", "setting": "[5]", "value": "identical result"}]}
{"smiles": "CCCCCCCCCC[N+](C)(C)C.[Br-]", "note": "[Q10, N,N,N-Trimethyldecylammonium bromide]", "values": [{"measurement": "Depletion / biotransformation in RT-S9 assay (in words)", "setting": "[2]", "value": "no significant biotransformation"}]}
{"smiles": "CCCCCCCCCCCC[N+](C)(C)C.[Cl-]", "note": "[Q12]", "values": [{"measurement": "Depletion / biotransformation in RT-S9 (in words)", "setting": "[5]", "value": "identical result"}]}
{"smiles": "CCCCCCCCCCCCCC[N+](C)(C)C.[Cl-]", "note": "[Q14, N,N,N-Trimethyltetradecylammonium chloride]", "values": [{"measurement": "Factor by which BCFbaseline estimate exceeds empirical BCF or BAF", "setting": "[4]", "value": 33}, {"measurement": "Depletion / biotransformation in RT-S9 assay (in words)", "setting": "[2]", "value": "no significant biotransformation"}]}
{"smiles": "CCCCCCCCCCCCCCCC[N+](C)(C)C.[Cl-]", "note": "[Q16, N,N,N-Trimethylhexadecylammonium chloride]", "values": [{"measurement": "Depletion / biotransformation in RT-S9 assay (in words)", "setting": "[2]", "value": "no significant biotransformation"}]}
{"smiles": "CCCCCCCCNC", "note": "[S8]", "values": [{"measurement": "Depletion / biotransformation in RT-S9 (in words)", "setting": "[5]", "value": "negligible depletion"}]}
{"smiles": "CCCCCCCCCCNC", "note": "[S10, N-Methyldecylamine]", "values": [{"measurement": "1° alkylamine product present at last time point as % of removed parent", "setting": "[8]", "value": 10, "unit": "%"}]}
{"smiles": "CCCCCCCCCCCCNC", "note": "[S12, N-Methyldodecylamine]", "values": [{"measurement": "1° alkylamine product present at last time point as % of removed parent", "setting": "[8]", "value": 25, "unit": "%"}, {"measurement": "CLint,in vivo lower in mixture than tested individually", "setting": "[6]", "value": 50, "unit": "%"}, {"measurement": "CLint,in vivo", "setting": "[5]", "value": 162, "unit": "ml h^–1 g liver^–1"}]}
{"smiles": "CCCCCCCCCCCCCCCCNC", "note": "[S16, N-Methylhexadecylamine]", "values": [{"measurement": "Factor by which BCFbaseline estimate exceeds empirical BCF or BAF", "setting": "[4]", "value": 49}, {"measurement": "1° alkylamine product present at last time point as % of removed parent", "setting": "[8]", "value": 55, "unit": "%"}, {"measurement": "CLint,in vivo lower in mixture than tested individually", "setting": "[6]", "value": 70, "unit": "%"}]}
{"smiles": "CCCCCCCCN(C)C", "note": "[T8, N,N-Dimethyloctylamine]", "values": [{"measurement": "CLint,in vivo", "setting": "[5]", "value": 184, "unit": "ml h^–1 g liver^–1"}]}
{"smiles": "CCCCCCCCCN(C)C", "note": "[T9, N,N-Dimethylnonylamine]", "values": [{"measurement": "CLint,in vivo lower in mixture than tested individually", "setting": "[6]", "value": 43, "unit": "%"}, {"measurement": "Depletion / biotransformation in RT-S9 assay (in words)", "setting": "[2]", "value": "reduced below the limit of quantitation"}]}
{"smiles": "CCCCCCCCCCN(C)C", "note": "[T10, N,N-Dimethyldecylamine]", "values": [{"measurement": "Time of peak concentration of 2° alkylamine metabolite", "setting": "[8]", "value": 20, "unit": "min"}, {"measurement": "Clearance rate in mixture compared with single-compound assay (in words)", "setting": "[6]", "value": "not significantly different"}, {"measurement": "Depletion / biotransformation in RT-S9 assay (in words)", "setting": "[2]", "value": "reduced below the limit of quantitation"}]}
{"smiles": "CCCCCCCCCCCCN(C)C", "note": "[T12, N,N-Dimethyldodecylamine]", "values": [{"measurement": "CLint,in vivo", "setting": "[9]; RT-S9 with only NADPH added", "value": 224, "unit": "ml h^–1 g liver^–1"}, {"measurement": "Clearance (in words)", "setting": "[9]; UDPGA or GSH in combination with NADPH, vs NADPH only", "value": "did not result in increased clearance"}, {"measurement": "Depletion (in words)", "setting": "[9]; active RT-S9, no added cofactors", "value": "no significant depletion"}, {"measurement": "Depletion / biotransformation in RT-S9 assay (in words)", "setting": "[2]", "value": "reduced below the limit of quantitation"}, {"measurement": "CLint,in vivo", "setting": "[5]", "value": 472, "unit": "ml h^–1 g liver^–1"}]}
{"smiles": "CCCCCCCCCCCCCN(C)C", "note": "[T13, N,N-Dimethyltridecylamine]", "values": [{"measurement": "Clearance rate in mixture compared with single-compound assay (in words)", "setting": "[6]", "value": "not significantly different"}]}
{"smiles": "CCCCCCCCCCCCCCN(C)C", "note": "[T14, N,N-Dimethyltetradecylamine]", "values": [{"measurement": "Factor by which BCFbaseline estimate exceeds empirical BCF or BAF", "setting": "[4]", "value": 3.1}]}
{"smiles": "CCCCCCCCCCCCCCCCN(C)C", "note": "[T16, N,N-Dimethylhexadecylamine]", "values": [{"measurement": "Factor by which BCFbaseline estimate exceeds empirical BCF or BAF", "setting": "[4]", "value": 42}, {"measurement": "Time of peak concentration of 2° alkylamine metabolite", "setting": "[8]", "value": 120, "unit": "min"}]}
{"smiles": "CCCCCCCCCCCCCCCCCCN(C)C", "note": "[T18, N,N‐dimethyloctadecylamine]", "values": [{"measurement": "Factor by which BCFbaseline estimate exceeds empirical BCF or BAF", "setting": "[4]", "value": 128}]}
